Laboratory results: ChEMBL document CHEMBL4196186, “Absolute Configurations and Bioactivities of Guaiane-Type Sesquiterpenoids Isolated from Pogostemon cablin” (J Nat Prod, 2018)
≈ marks a conversion by molar mass, not a printed value. Calls of active or inactive are those of the source. No cut-off for these calls is given here.

How the values were obtained:
[1] = test system: PC-12; experiment: Neuroprotective activity against glutamate-induced cell damage in rat PC12 cells assessed as increase in cell viability at 10 uM pretreated followed by glutamate challenge and measured after 24 hrs by MTT assay; format: functional, cell-based
[2] = test system: SGC-7901; experiment: Cytotoxicity against human SGC7901 cells after 48 hrs by MTT assay; format: functional, cell-based; conditions: SGC-7901, 48 h
[3] = test system: Staphylococcus aureus; experiment: Antibacterial activity against methicillin-resistant Staphylococcus aureus ATCC 43300 after 24 hrs by double dilution method; format: functional, organism-based
[4] = test system: Escherichia coli; experiment: Antibacterial activity against Escherichia coli ATCC 25922 after 24 hrs by double dilution method; format: functional, organism-based
[5] = test system: Thoracic aorta; experiment: Vasorelaxant activity in Sprague-Dawley rat thoracic aortic ring assessed as inhibition of KCl-induced contraction at 50 uM; format: functional, tissue-based
Procedure, shortened: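 Rat aortic rings contracted with KCl; relaxation measured with test agent at a single concentration of 50 μM. Methoxyverapamil and phentolamine mesylate were the positive controls.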

[6] = test system: MCF7; experiment: Cytotoxicity against human MCF7 cells after 48 hrs by MTT assay; format: functional, cell-based; conditions: MCF7, 48 h
[7] = Cytotoxicity against human […] cells after 48 hrs by MTT assay; format: functional, cell-based
[8] = test system: Staphylococcus aureus; experiment: Antibacterial activity against Staphylococcus aureus ATCC 25923 after 24 hrs by double dilution method; format: functional, organism-based
[9] = test system: A549; experiment: Cytotoxicity against human A549 cells after 48 hrs by MTT assay; format: functional, cell-based; conditions: A549, 48 h
[10] = test system: PC-12; experiment: Neuroprotective activity against glutamate-induced cell damage in rat PC12 cells assessed as cell viability at 50 uM pretreated followed by glutamate challenge and measured after 24 hrs by MTT assay (reference value: 49.14 +/- 3.15%); format: functional; conditions: read-out: Activity
[11] = test system: Candida albicans; experiment: Antifungal activity against Candida albicans CMCC 98001 after 24 hrs by double dilution method; format: functional; conditions: CMCC 98001, 24 h
[12] = test system: Thoracic aorta; experiment: Vasorelaxant activity in Sprague-Dawley rat thoracic aortic ring assessed as inhibition of KCl-induced contraction; format: functional, tissue-based
Procedure, shortened: (§1)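 Rat aortic rings precontracted with phenylephrine (PHE) or KCl; relaxation measured over a range of concentrations and EC50 derived. Positive controls were phentolamine mesylate and methoxyverapamil.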

[13] = test system: Thoracic aorta; experiment: Vasorelaxant activity in Sprague-Dawley rat thoracic aortic ring assessed as inhibition of phenylephrine-induced contraction; format: functional, tissue-based; procedure, shortened: as §1

Row | SMILES | Activity [1] | IC50 [2] | Activity [3] | Activity [4] | inhibition [5] | IC50 [6] | IC50 [7] | Activity [8] | IC50 [9] | viability at 50 µM [10] | MIC [11] | inhibition [12] | EC50 [13] | inhibition [13] | EC50 [12]
1 | COCCOC(=O)C1=C(C)NC(C)=C(C(=O)OC(C)C)C1c1cccc([N+](=O)[O-])c1 (centres undefined) | Active | – | – | – | – | – | – | – | – | – | – | – | – | – | –
2 | C=C(C)[C@@H]1C[C@@H](O)C(=C)C2=CC[C@H](C)[C@@H]2C1 | – | > 50 µM | inactive | inactive | inactive | > 50 µM | > 50 µM | inactive | > 50 µM | – | – | – | – | – | –
3 | C=C(C)[C@@H]1CC[C@H](C)[C@@H](CCC(C)=O)C(=O)C1 | – | > 50 µM | inactive | inactive | inactive | > 50 µM | > 50 µM | inactive | > 50 µM | 75.7% | – | – | – | – | –
4 | C=C(C)[C@@H]1CC[C@](C)(O)[C@@H]2CC[C@H](C)[C@]2(O)C1 | – | > 50 µM | inactive | inactive | inactive | > 50 µM | > 50 µM | inactive | > 50 µM | 66.1% | – | – | – | – | –
5 | C=C(C)[C@@H]1CCC(C)=C2C(=O)C=C(C)[C@@H]2C1 | – | > 50 µM | inactive | inactive | inactive | > 50 µM | > 50 µM | inactive | > 50 µM | – | – | – | – | – | –
6 | C=C(C)[C@@H]1CCC(=C)[C@]2(O)[C@@H](O)C[C@H](C)[C@@H]2C1 | – | > 50 µM | inactive | inactive | – | > 50 µM | > 50 µM | inactive | > 50 µM | – | 500 µM (≈ 118 µg/mL) | Dose-dependent effect | 5.4 µM | Dose-dependent effect | –
7 | C=C(C)[C@@H]1CC[C@H](C)[C@]23CC[C@](C)(O)[C@@]2(C1)O3 | – | > 50 µM | inactive | inactive | inactive | > 50 µM | > 50 µM | inactive | > 50 µM | 65.5% | – | – | – | – | –
8 | C=C(C)[C@@H]1CC[C@H](C)[C@@]23O[C@]2(C1)[C@@H](C)C[C@H]3O | – | > 50 µM | inactive | inactive | – | > 50 µM | > 50 µM | inactive | > 50 µM | – | 300 µM (≈ 70.9 µg/mL) | Dose-dependent effect | 1.6 µM | Dose-dependent effect | 24.2 µM
9 | C=C(C)[C@@H]1CC[C@@](C)(O)C2=C[C@@H](O)[C@H](C)[C@@H]2C1 | – | > 50 µM | inactive | inactive | inactive | > 50 µM | > 50 µM | inactive | > 50 µM | – | – | – | – | – | –
10 | C=C(C)[C@@H]1CC[C@H](C)[C@H](CCC(C)=O)C(=O)C1 | – | > 50 µM | inactive | inactive | – | > 50 µM | > 50 µM | inactive | > 50 µM | 78.7% | – | Active | – | – | –
